Activity calls are given as the source filed them. The rule behind the calls is not given here.
Legend:
K562 [1] = test: Induction of apoptosis in human K562 cells incubated for 24 hrs by annexin V FITC and propidium iodide staining based flow cytometry relative to control; format: functional; set-up: concentration or dose not given beside the values
K562 [2] = test: Antiproliferative activity against human K562 cells assessed as reduction in cell growth incubated for 72 hrs by MTT assay; format: functional, cell-based; conditions: K562, 72 h
In short: (§1)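 Colorimetric MTT assay on human tumour lines K562 (chronic myeloid leukemia), HL-60 (promyelocytic leukemia), Jurkat (T cell leukemia), Raji (Burkitt's lymphoma), HT-29 (colorectal adenocarcinoma), HeLa (cervix adenocarcinoma) and normal lung fibroblast MRC-5; cells exposed to compounds for 72 h.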

HL-60 = test: Antiproliferative activity against human HL60 cells assessed as reduction in cell growth incubated for 72 hrs by MTT assay; format: functional, cell-based; conditions: HL-60, 72 h
In short: (§2)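 Colorimetric MTT assay on human tumour lines K562 (chronic myeloid leukemia), HL-60 (promyelocytic leukemia), Jurkat (T cell leukemia), Raji (Burkitt's lymphoma), HT-29 (colorectal adenocarcinoma), HeLa (cervix adenocarcinoma) and normal lung fibroblast MRC-5; cells exposed to compounds for 72 h. IC50 taken as concentration giving 50% growth inhibition versus untreated control.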

Jurkat = test: Antiproliferative activity against human Jurkat cells assessed as reduction in cell growth incubated for 72 hrs by MTT assay; format: functional, cell-based; in short: as §2
Raji = test: Antiproliferative activity against human Raji cells assessed as reduction in cell growth incubated for 72 hrs by MTT assay; format: functional, cell-based; in short: as §1
HT-29 = test: Antiproliferative activity against human HT-29 cells assessed as reduction in cell growth incubated for 72 hrs by MTT assay; format: functional, cell-based; conditions: HT-29, 72 h; in short: as §2
HeLa = test: Antiproliferative activity against human HeLa cells assessed as reduction in cell growth incubated for 72 hrs by MTT assay; format: functional, cell-based; in short: as §2
MRC5 = test: Cytotoxicity against human MRC5 cells assessed as reduction in cell viability incubated for 72 hrs by MTT assay; format: cell-based; conditions: MRC5, 72 h; in short: as §1
K562 [3] = test: Cell cycle arrest in human K562 cells assessed as accumulation in G2/M phase incubated for 72 hrs by propidium iodide staining based flow cytometry (reference value: 15.45%); format: functional
In short: (§3)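 Exponentially growing K562 cells treated for 24 or 72 h, untreated cells as control; cells stained with propidium iodide and DNA content read by flow cytometry. Phase distribution (subG1, G0/G1, S, G2/M) taken from one-parameter histograms, subG1 scored as hypodiploid, apoptotic cells.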

K562 [4] = test: Cell cycle arrest in human K562 cells assessed as accumulation in S phase incubated for 72 hrs by propidium iodide staining based flow cytometry (reference value: 36.05%); format: functional; in short: as §3
K562 [5] = test: Cell cycle arrest in human K562 cells assessed as accumulation in G0/G1 phase incubated for 72 hrs by propidium iodide staining based flow cytometry (reference value: 45.43%); format: functional; in short: as §3
K562 [6] = test: Cell cycle arrest in human K562 cells assessed as accumulation in SubG1 phase incubated for 72 hrs by propidium iodide staining based flow cytometry (reference value: 3.07%); format: functional; in short: as §3
K562 [7] = test: Induction of apoptosis in human K562 cells incubated for 72 hrs by annexin V FITC and propidium iodide staining based flow cytometry relative to control; format: functional; set-up: concentration or dose not given beside the values
In short: (§4)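 K562 cells treated for 72 h, stained with Annexin V-FITC/propidium iodide and analysed by flow cytometry. Apoptotic, necrotic and live fractions scored as percent of gated cells; specific apoptosis and specific necrosis calculated from these counts.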

K562 [8] = test: Induction of necrosis in human K562 cells incubated for 72 hrs by annexin V FITC and propidium iodide staining based flow cytometry relative to control; format: functional; set-up: concentration or dose not given beside the values; in short: as §4
K562 [9] = test: Induction of apoptosis in human K562 cells assessed as Bcl2 level incubated for 72 hrs by Western blot analysis (reference value: 100%); format: functional
In short: (§5)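 K562 cells treated for 72 h; Bcl-2, BAX, caspase 3 precursor (32 kDa), caspase 3 active subunit (18 kDa) and PARP (112 and 85 kDa) measured by Western blot and expressed as % of untreated control.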

K562 [10] = test: Induction of apoptosis in human K562 cells assessed as Bax level incubated for 72 hrs by Western blot analysis (reference value: 100%); format: functional; in short: as §5
K562 [11] = test: Induction of apoptosis in human K562 cells assessed as 32 kDa Caspase 3 precursor level incubated for 72 hrs by Western blot analysis (reference value: 100%); format: functional; in short: as §5
K562 [12] = test: Induction of apoptosis in human K562 cells assessed as 18 kDa Caspase 3 active subunit level incubated for 72 hrs by Western blot analysis (reference value: 100%); format: functional; in short: as §5
K562 [13] = test: Induction of apoptosis in human K562 cells assessed as 112 kDa PARP level incubated for 72 hrs by Western blot analysis (reference value: 100%); format: functional; in short: as §5
K562 [14] = test: Induction of apoptosis in human K562 cells assessed as 85 kDa PARP level incubated for 72 hrs by Western blot analysis (reference value: 100%); format: functional; in short: as §5
K562 [15] = test: Induction of necrosis in human K562 cells incubated for 24 hrs by annexin V FITC and propidium iodide staining based flow cytometry relative to control; format: functional; set-up: concentration or dose not given beside the values
K562 [16] = test: Cell cycle arrest in human K562 cells assessed as accumulation in G2/M phase incubated for 24 hrs by propidium iodide staining based flow cytometry (reference value: 14.29%); format: functional; in short: as §3
K562 [17] = test: Cell cycle arrest in human K562 cells assessed as accumulation in S phase incubated for 24 hrs by propidium iodide staining based flow cytometry (reference value: 48.38%); format: functional; in short: as §3
K562 [18] = test: Cell cycle arrest in human K562 cells assessed as accumulation in G0/G1 phase incubated for 24 hrs by propidium iodide staining based flow cytometry (reference value: 36.28%); format: functional; in short: as §3
K562 [19] = test: Cell cycle arrest in human K562 cells assessed as accumulation in sub-G1 phase incubated for 24 hrs by propidium iodide staining based flow cytometry (reference value: 1.05%); format: functional; in short: as §3
K562 [20] = test: Cell cycle arrest in human K562 cells assessed as decrease in cell accumulation at G2/M phase incubated for 72 hrs by propidium iodide staining based flow cytometry relative to tiazofurin; format: functional; in short: as §3
K562 [21] = test: Potency index, ratio of tiazofurin IC50 to compound IC50 for cytotoxicity against human K562 cells incubated for 72 hrs by MTT assay; format: functional
K562 [22] = test: Potency index, ratio of doxorubicin IC50 to compound IC50 for cytotoxicity against human K562 cells incubated for 72 hrs by MTT assay; format: functional
[23] = Ratio of compound IC50 to tiazofurin IC50 for cytotoxicity against human MRC5 cells incubated for 72 hrs by MTT assay; format: cell-based; conditions: read-out: Ratio IC50
K562 [24] = test: Induction of apoptosis in human K562 cells incubated for 72 hrs by annexin V FITC and propidium iodide staining based flow cytometry relative to tiazofurin; format: functional; in short: as §4
K562 [25] = test: Induction of apoptosis in human K562 cells assessed as reduction in cell membrane integrity at cytotoxic IC50 incubated for 72 hrs by acridine orange and ethidium bromide double staining based fluorescence microscopy; format: functional
K562 [26] = test: Genotoxicity in human K562 cells assessed as increase in DNA damage at cytotoxic IC50 incubated for 72 hrs by comet assay; format: toxicity, cell-based; conditions: k562, 72 h
In short: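 Modified alkaline comet assay: cells set in agarose on slides, electrophoresed horizontally, stained with ethidium bromide and imaged by fluorescence microscopy. 50 comets scored per sample; mean tail moment used as the DNA-damage measure.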

Row | Structure (SMILES) | Activity (K562 [1]) [%] | IC50 (K562 [2]) [nM] | IC50 (HT-29) [nM] | Activity (K562 [3]) [%] | Activity (K562 [4]) [%] | Activity (K562 [5]) [%] | Activity (K562 [6]) [%] | Activity (K562 [7]) [%] | Activity (K562 [8]) [%] | Activity (K562 [9]) [%] | Activity (K562 [10]) [%] | Activity (K562 [11]) [%] | Activity (K562 [12]) [%] | Activity (K562 [13]) [%] | Activity (K562 [14]) [%] | Activity (K562 [15]) [%] | Activity (K562 [16]) [%] | Activity (K562 [17]) [%] | Activity (K562 [18]) [%] | Activity (K562 [19]) [%] | further results
1 | [N-]=[N+]=N[C@H]1[C@H](O)[C@@H](CO)O[C@H]1c1nc(C(N)=O)cs1 | 12.47 | 6280 | 2480 | 13.6 | 35.15 | 37.65 | 13.59 | 12.86 | 6.24 | 35.23 | 186.25 | 3222.35 | 156.25 | 355.91 | 169.74 | 1.26 | 20.75 | 47.46 | 29.73 | 2.32 | IC50 (HL-60): 7.55 µM; IC50 (Jurkat): > 100 µM; IC50 (Raji): 40500 nM; IC50 (HeLa): 29.9 µM; IC50 (MRC5): > 100 µM; fold change (FC) (K562 [20]): 2 - 2.4
2 | CC(=O)N[C@H]1[C@H](O)[C@@H](CO)O[C@H]1c1nc(C(N)=O)cs1 | 10.64 | 6.1 | > 100000 | 11.66 | 36.13 | 38.86 | 13.36 | 22.85 | 7.29 | 149.59 | 141.43 | 777.09 | 59.32 | 477.15 | 534.18 | 1.23 | 17.67 | 46.93 | 33.62 | 2.11 | IC50 (HL-60): 12.9 µM; IC50 (Jurkat): > 100 µM; IC50 (Raji): 2560 nM; IC50 (HeLa): > 100 µM; IC50 (MRC5): 3.21 µM; Ratio IC50 (K562 [21]): 309; Ratio IC50 (K562 [22]): 40; selectivity ratio at 72 h [23]: 9; fold change (FC) (K562 [20]): 2 - 2.4; fold change (FC) (K562 [24]): 2
3 | NC(=O)c1csc([C@@H]2O[C@H](CO)[C@@H](O)[C@@H]2N)n1 | 7.07 | 1970 | 23400 | 10.79 | 34.2 | 37.94 | 17.08 | 23.39 | 9.82 | 414.66 | 193 | 1144.41 | 153.73 | 387.73 | 570.91 | 9.58 | 9.11 | 52.43 | 36.67 | 2.58 | IC50 (HL-60): 1.02 µM; IC50 (Jurkat): 0.04 µM; IC50 (Raji): 1030 nM; IC50 (HeLa): 1.03 µM; IC50 (MRC5): > 100 µM; fold change (FC) (K562 [20]): 2 - 2.4; fold change (FC) (K562 [24]): 2
4 | COc1cccc2c1C(=O)c1c(O)c3c(c(O)c1C2=O)C[C@@](O)(C(=O)CO)C[C@@H]3O[C@H]1C[C@H](N)[C@H](O)[C@H](C)O1 [DOXORUBICIN] | – | – | 150 | – | – | – | – | – | – | – | – | – | – | – | – | – | – | – | – | – | –
5 | NC(=O)c1csc([C@@H]2O[C@H](CO)[C@@H](O)[C@H]2O)n1 [TIAZOFURIN] | -0.34 | – | – | 5.74 | 33.62 | 35.66 | 24.99 | 13.71 | 13.71 | 344.33 | 338.37 | 1302.79 | 89.69 | 299.68 | 214.99 | 3.76 | 7.55 | 53.16 | 37.08 | 2.22 | Activity (K562 [25]): Active; Activity (K562 [26]): Toxic
